Test results: PubChem BioAssay
Records with an inconclusive call do not appear. Activity calls are given as the source filed them.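 The calls were made as follows, unless noted: active = inhibition over a set limit, the all-compound mean plus 3 SD, in both replicate runs; inconclusive = over that limit in just one replicate run; inactive = at or under that limit in both runs.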

Columns and labels:
[1] = OD615 S. cerevisiae growth inhibition, permissive medium, pilot counter-assay, permissive growth control for S. cerevisiae lifespan shortening project (AID 705;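 active = growth inhibition above 25% in both replicates, a cutoff set 3 SD above the mean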); conditions: OD615, 24 h, at 10 µM, active compounds read high
Outline: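 Timing: 24 h exposure, 30 °C / Material: Saccharomyces cerevisiae strain carrying genetically modified DeaD replicative-lifespan system / Signal: OD at 615 nm / Compound: 10 µM single dose, 0.25% DMSO / Medium: SC raffinose/galactose permissive medium / Evaluation: reduction in yeast growth (OD615)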

[2] = Restrictive medium S. cerevisiae growth inhibition, OD615, pilot screen of yeast lifespan reduction project, restrictive growth control (AID 706;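 active = growth inhibition above a set limit, 3 SD over mean compound inhibition, in both replicates, cut at about 43% in these data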;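 also: modified DeaD lifespan yeast strain shifted to restrictive glucose medium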); conditions: OD615, 48 h, at 10 µM, active compounds read high
Outline: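 System: Engineered S. cerevisiae DeaD strain | Detection: OD615 | Buffer or medium: CSMM-D glucose medium | Doses: 10 µM compound, 0.25% DMSO | Timing: 4 h pre-growth plus 48 h compound exposure, 30 °C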

[3] = viability gain of MRP-1-high H69AR cells under doxorubicin, pilot screen, MRP-1 activator project, CellTiter-Glo, duplicate (AID 807;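 active = viability increase at or above a cutoff of the median across tested compounds plus 3 SD, cut at about 8.5% in these data, passing the limit was not always enough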;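 also: compound pretreatment 18-22 h then 72 h combined with doxorubicin; 0% = doxorubicin alone and 100% = vehicle without doxorubicin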); conditions: H69AR viability with doxorubicin, CellTiter-Glo luminescence; at 10 µM; active compounds read high
[4] = growth suppression of beta-catenin knockout HCT116, pilot screen, human colon tumor cells (AID 823;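 active = cell viability at or below a set limit in both duplicate runs, the limit being the all-compound median minus 4 SD, cut at about 23% in these data, passing the limit was not always enough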;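 also: 0% = wells killed by 20 µM Hyamine and 100% = untreated DMSO cell wells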); conditions: CellTiter-Glo, 60 h, at 10 µM, active compounds read low
[5] = growth suppression of PTEN-deleted HCT116, pilot screen, cell-based, HCT116 clonal line, CellTiter-Glo (AID 824;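 active = viability at or below 27.92% in each of two runs, the all-compound median minus 4 SD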;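 also: 0% = 20 µM Hyamine control and 100% = vehicle cell control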); conditions: 60 h, at 10 µM, active compounds read low
[6] = inhibitors of the yeast RAM network, pilot screen, dse1pr::URA3 reporter, 5-FOA selection (AID 869);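 also: 0% = DMSO wells with no growth and 100% = 10 µM 1-NA-PP1 with full growth; RAM network block rescues cells from 5-FOA so hits raise OD615 growth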; conditions: S. cerevisiae dse1pr::URA3 5-FOA growth, OD615, 2 d; at 10 µM; active compounds read high; strain carries analog-sensitive mutant Cbk1 kinase
[7] = RAM signaling pathway blockade in yeast – S. cerevisiae, Pdr1DBD-CYC8 efflux-inhibited sensitized strain, primary screen (AID 1298;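 active = RAM network inhibition above 8.4% in each of two replicates, 3 SD over the compound average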;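 also: 0% = DMSO untreated cells without growth and 100% = 10 µM 1-NA-PP1 full growth; higher means more yeast growth rescued from 5-FOA killing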); conditions: S. cerevisiae cbk1-as DSE1-URA3 strain, 5-FOA growth OD615, 2 d; at 50 µM; active compounds read high

Cc1csc2nc(CNS(=O)(=O)N(C)C)cn12
inactive: growth inhibition [1] 4.64% | growth inhibition [2] 19.6% | viability increase [3] -3.46% | viability [4] 95.2% | viability [5] 99.1% | inhibition [6] 0.875% | RAM network inhibition [7] 0.05%

C=CCNC(=O)C1CCN(S(=O)(=O)c2ccc(Br)cc2)CC1
inactive: growth inhibition [1] -8.89% | growth inhibition [2] -18% | viability increase [3] -2.46% | viability [4] 48.1% | viability [5] 48.1% | inhibition [6] 0.52% | RAM network inhibition [7] 1.76%

O=C(Cn1ncc2c1-c1ccccc1OC2)Nc1ccc(S(=O)(=O)N2CCCCC2)cc1
inactive: growth inhibition [1] 0.515% | growth inhibition [2] -5.21% | viability increase [3] -2.69% | viability [4] 90.7% | viability [5] 84.8% | inhibition [6] 0.655% | RAM network inhibition [7] 4.53%

CCC(=O)NCCc1cc2ccc(C)cc2[nH]c1=O
inactive: growth inhibition [1] -3.85% | growth inhibition [2] -15.4% | viability increase [3] -1.94% | viability [4] 110% | viability [5] 93.8% | inhibition [6] 2.58% | RAM network inhibition [7] 0.78%

CCOc1ccc(C(C)NC(=O)CCC(=O)O)cc1 (stereo not drawn)
inactive: growth inhibition [1] -4.12% | growth inhibition [2] -1.54% | viability increase [3] -1.24% | viability [4] 93.4% | viability [5] 89% | inhibition [6] 1.27% | RAM network inhibition [7] 0.68%

COC(=O)c1cc(OC)c(OC)cc1NC(=O)c1c(-c2ccccc2Cl)noc1C
inactive: growth inhibition [1] 5.77% | growth inhibition [2] -2.39% | viability increase [3] -5.69% | viability [4] 66.3% | viability [5] 60.2% | inhibition [6] 1.68% | RAM network inhibition [7] 4.85%

O=C1C2ON(c3ccccc3)C(c3ccncc3)C2C(=O)N1c1ccc(N2CCOCC2)cc1 (stereo not drawn)
inactive: growth inhibition [1] -13.7% | growth inhibition [2] 0.35% | viability increase [3] -0.72% | viability [4] 104% | viability [5] 103% | inhibition [6] 2.51% | RAM network inhibition [7] 0.47%

Cn1c2ccc(Cl)cc2c2nc3ccccc3nc21
inactive: growth inhibition [1] -12.8% | growth inhibition [2] -4% | viability increase [3] -5.07% | viability [4] 74.7% | viability [5] 76.6% | RAM network inhibition [7] 12.6%
active: inhibition [6] 7.62%

CC(C)C12CN3CC(C(C)C)(CN(C1)C3c1ccccc1)C2O (stereo not drawn)
inactive: growth inhibition [1] 6% | growth inhibition [2] 2.74% | viability increase [3] -1.42% | viability [4] 96.2% | viability [5] 93.6% | inhibition [6] 1.8% | RAM network inhibition [7] 3.93%

CC1CCCC(NC(=O)c2ccc3c(c2)N(Cc2ccccc2)C(=O)CS3=O)C1C (stereo not drawn)
inactive: growth inhibition [1] 0.145% | growth inhibition [2] 4.42% | viability increase [3] -3.1% | viability [4] 70.8% | viability [5] 62.5% | inhibition [6] 0.69% | RAM network inhibition [7] 5.92%

OCCOCCn1c(-c2ccccc2)nc(=S)c2c1CCCC2
inactive: growth inhibition [1] -3.65% | growth inhibition [2] 14.6% | viability increase [3] -0.07% | viability [4] 102% | viability [5] 106% | inhibition [6] 0.73% | RAM network inhibition [7] 6.53%

CC1CCCCC1NC(=O)c1nnc(Cc2ccc(Cl)cc2)o1 (stereo not drawn)
inactive: growth inhibition [1] -9.84% | growth inhibition [2] -0.745% | viability increase [3] 3.87% | viability [4] 104% | viability [5] 90.8% | inhibition [6] 1.07% | RAM network inhibition [7] 9.76%

COc1ccc(N(CC(=O)NCc2cccs2)S(=O)(=O)c2c(C)nn(C)c2C)cc1
inactive: growth inhibition [1] -2.88% | growth inhibition [2] -15.2% | viability increase [3] -3.49% | viability [4] 88.6% | viability [5] 86.9% | inhibition [6] 0.535% | RAM network inhibition [7] -0.27%

COc1ccc(N(CC(=O)N2CCN(C)CC2)S(=O)(=O)c2ccccc2)cc1OC
inactive: growth inhibition [1] -16.8% | growth inhibition [2] -19.4% | viability increase [3] -1.07% | viability [4] 104% | viability [5] 91.8% | inhibition [6] 0.195% | RAM network inhibition [7] 1.1%

CCOc1ccc(C(=O)Nc2cc(=O)n(C)c(=O)n2C)cc1
inactive: growth inhibition [1] -29.3% | growth inhibition [2] -26.3% | viability increase [3] -0.98% | viability [4] 101% | viability [5] 97.5% | inhibition [6] 1.9% | RAM network inhibition [7] 0.62%

CCOc1ccccc1NC(=O)CSc1nc2c(c(=O)n1C)SC(C)C2 (stereo not drawn)
inactive: growth inhibition [1] -8.29% | growth inhibition [2] -4.14% | viability increase [3] -2.89% | viability [4] 92.3% | viability [5] 89.1% | inhibition [6] 2% | RAM network inhibition [7] 4.44%

CCCCn1c(CCCNC(=O)CC)nc2ccccc21
inactive: growth inhibition [1] 0.535% | growth inhibition [2] -5.98% | viability increase [3] -4.51% | viability [4] 94.2% | viability [5] 85.8% | inhibition [6] 1.65% | RAM network inhibition [7] 4.06%

CCn1nc(C(=O)OCC(=O)c2ccc3c(c2)OCCO3)c2ccccc2c1=O
inactive: growth inhibition [1] -8.66% | growth inhibition [2] -8.03% | viability increase [3] -3.31% | viability [4] 89.9% | viability [5] 90.3% | inhibition [6] 1.78% | RAM network inhibition [7] 3.16%

Cc1occc1C(=O)NC(C)CCc1ccccc1 (stereo not drawn)
inactive: growth inhibition [1] -7.82% | growth inhibition [2] 2.38% | viability increase [3] -0.95% | viability [4] 91.8% | viability [5] 94.1% | inhibition [6] 3.1% | RAM network inhibition [7] 0.62%

Cc1c(=O)n(OCc2ccccc2)c2ccccc2[n+]1[O-]
inactive: growth inhibition [1] -0.885% | growth inhibition [2] 1.5% | viability increase [3] -3.92% | viability [4] 95.9% | viability [5] 95.8% | inhibition [6] 0.09% | RAM network inhibition [7] 9.74%

c1ccc(-c2cnn3nnnc3n2)cc1
inactive: growth inhibition [1] 0.085% | growth inhibition [2] -12.7% | viability increase [3] -1.17% | viability [4] 102% | viability [5] 97.9% | inhibition [6] 1.85% | RAM network inhibition [7] 1.66%

COc1ccc(C2C3=C(CC(C)(C)CC3=O)Nc3c2c(=O)[nH]c(=O)n3Cc2ccccc2)cc1 (stereo not drawn)
inactive: growth inhibition [1] -7% | growth inhibition [2] 6.84% | viability increase [3] -2.53% | viability [4] 89.5% | viability [5] 74.5% | inhibition [6] 1.65% | RAM network inhibition [7] 6.38%

CCC(=O)Nc1c(OC(=O)CC)ccc2c(C)cc(=O)oc12
inactive: growth inhibition [1] 5.45% | growth inhibition [2] 4.76% | viability increase [3] -2.02% | viability [4] 105% | viability [5] 88.7% | inhibition [6] 0.835% | RAM network inhibition [7] -0.83%

Cc1nc(Cc2nnc(SCc3nc(N)nc(Nc4ccccc4C)n3)o2)cs1
inactive: growth inhibition [1] -3.24% | growth inhibition [2] 20.5% | viability increase [3] -1.28% | viability [4] 98.7% | viability [5] 97.5% | inhibition [6] 0.85% | RAM network inhibition [7] 5.96%
